PMC3710193 (Journal of immunology (Baltimore, Md. : 1950), 2011)
Values joined by “and” are separate entries in the source; they are usually repeats but may differ in a detail not shown here. Identical values can stand only once.

Tests used:
[1] = system: spleen NKT cells; assay: Intracellular cytokine staining for IFN-γ in spleen NKT cells at 8 hours; format: cell-based, C57BL/6 mice; settings: highest dose 100 ng/ml, ICS
Method in brief: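 Splenocytes from C57BL/6 mice (5×10^5/well) were cultured 8 hr with test glycolipid (100, 10, 1 ng/ml), with Golgistop for the final 4 hr. Four replicate wells were pooled per determination. Cells were surface-stained with glycolipid-loaded CD1d tetramer-PE and anti-TCR-β, fixed, permeabilised and stained for intracellular IFN-γ. Mean ± SEM of three experiments, each the mean of duplicate cultures.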

[2] = system: spleen cells; assay: Cytometric bead array of 72 hr splenocyte culture supernatants; format: cell-based, C57BL/6 mice; settings: 72 hr spleen cell cultures, CBA
Method in brief: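 C57BL/6 splenocytes (5×10^5/well) pulsed with test glycolipid at 100, 10 or 1 ng/ml and cultured overnight. Medium was then replaced without further glycolipid, and supernatants were harvested at 72 hr. Mean ± SEM of three independent experiments (IL-10: two), each the mean of duplicate cultures.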

[3] = system: Vβ7 NKT TCR / CD1d-Ag; assay: SPR of Vβ7 NKT TCR binding to glycolipid-loaded CD1d; parameters: species or system mouse
Method in brief: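 Refolded mouse Vα14-Vβ7 NKT TCR flowed over glycolipid-loaded mouse CD1d (baculovirus-expressed, BirA/His-tagged) captured on streptavidin chips; CD1d-endogenous lipid surface subtracted. 25°C, HEPES buffer pH 7.4, 150 mM NaCl, 0.005% P20. Kinetics: 300–500 RU, 0.19–25 μM, 50 μl/min for 60 s, 1:1 Langmuir fit, duplicate. Steady-state: 2000 RU, 0.039–40 μM, 5 μl/min for 90 s, one-site fit.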

[4] = system: NKT cells; assay: In vivo stimulation of NKT cells, serum cytokines by cytometric bead array; parameters: species or system mice; settings: 1 μg i.p.
Method in brief: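 Mice received 1 μg test glycolipid i.p. in 200 μL PBS. Serum was collected at 2 and 24 hr, and IFN-γ and IL-4 were quantified by cytometric bead array. Ratio taken as serum IFN-γ at 24 hr over IL-4 at 2 hr. Results combine three independent experiments, 10 mice per group.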

[5] = molecular target: T1, Vβ8.2 NKT TCR (Vα14-Vβ8.2) / CD1d-Ag (Mus musculus, UniProt P11609+Z9CWY5XBV8); assay: SPR of Vβ8.2 NKT TCR binding to glycolipid-loaded CD1d; settings: for ka / kd: SPR kinetic experiment, 25°C, 1:1 Langmuir model
T1 sequence (P11609 22-305 limits assumed): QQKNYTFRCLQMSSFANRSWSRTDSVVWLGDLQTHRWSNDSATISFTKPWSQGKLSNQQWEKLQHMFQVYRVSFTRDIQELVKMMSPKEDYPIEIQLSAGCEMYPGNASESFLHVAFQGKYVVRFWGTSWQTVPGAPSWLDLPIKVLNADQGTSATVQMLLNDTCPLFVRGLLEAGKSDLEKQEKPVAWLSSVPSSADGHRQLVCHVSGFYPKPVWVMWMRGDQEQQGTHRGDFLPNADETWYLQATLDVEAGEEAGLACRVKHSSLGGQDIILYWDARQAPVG
T1 sequence (P01887 21-119): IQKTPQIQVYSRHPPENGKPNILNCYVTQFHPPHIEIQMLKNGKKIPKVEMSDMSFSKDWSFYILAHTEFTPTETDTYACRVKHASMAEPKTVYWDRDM

[6] = system: spleen NKT cells; assay: CFSE proliferation assay of spleen NKT cells; format: cell-based, C57BL/6 mice; settings: 72 hr, 100, 10 and 1 ng/ml
[7] = Vβ7 TCR, SPR kinetic experiment, 25°C, 1:1 Langmuir model

## CCCCCCCCCCCCCCCCCCCCCCCCCC(=O)N[C@@H](CC[C@H]1O[C@H](CO)[C@H](O)[C@H](O)[C@H]1O)[C@H](O)[C@H](O)CCCCCCCCCCCCCC [α-C-GalCer]
[1]
  IFN-γ+ NKT cells: ~ 12%
[2]
  cytokine amounts, fold lower compared to α-GalCer: 2–5 fold
[3]; Vβ7 NKT TCR
  NKT TCR affinity relative to CD1d-α-GalCer interaction (fold lower): approximately 10 fold
[4]; serum
  ratio of peak IFN-γ response (24 hours) to peak IL-4 response (2 hours): Th1-like bias
[4]; serum at 2 and 24 hr
  serum IFN-γ production in vivo compared to α-GalCer: lower amounts
  serum IL-4 production in vivo compared to α-GalCer: lower amounts
[5]; KD(eq), Vβ8.2 TCR, steady-state affinity determined in separate experiment
  Kd: ~2 µM and 2 µM
[5]; Vβ8.2 NKT TCR
  NKT TCR affinity relative to CD1d-α-GalCer interaction (fold lower): approximately 10 fold
[5]; Vβ8.2 TCR
  ka: 225000 M⁻¹ s⁻¹ and 225000 ± 41000 M⁻¹ s⁻¹
  kd: 0.29 s⁻¹ and 0.29 ± 0.02 s⁻¹
[6]
  NKT cell proliferation (in words): little difference in the proliferative response

## CCCCCCCCCCCCCCCCCCCCCCCCCC(=O)N[C@@H](CO[C@H]1O[C@H](CO)[C@H](O)[C@H](O)[C@H]1O)[C@H](O)[C@H](O)CCCCCCCCCCCCCC [α-GalCer, α-galactosylceramide, reference compound]
[1]
  IFN-γ+ NKT cells: approximately 25%
[3]; [7]
  ka: 231000 ± 31500 M⁻¹ s⁻¹
  kd: 0.09 ± 0.003 s⁻¹
[5]; Vβ8.2 TCR
  ka: 162000 M⁻¹ s⁻¹ and 162000 ± 9500 M⁻¹ s⁻¹
  kd: 0.02 s^−1 and 0.02 ± 4.5×10^−4 s^−1
[5]; affinity (KD(eq)), Vβ8.2 NKT TCR, response at equilibrium
  Kd: 0.3 µM
